ChEMBL document CHEMBL4184291, “Discovery of N-arylpyrroles as agonists of GPR120 for the treatment of type II diabetes” (Bioorg Med Chem Lett, 2018)
Values belong to the molecule of their own block, whether it stands above or below them.

Columns and labels:
[1] = molecular target: T1, Free fatty acid receptor 4 (Homo sapiens, UniProt Q5NUL3); test: Agonist activity at recombinant human GPR120 short isoform expressed in HEK293 cells assessed as intracellular calcium flux measured for 300 secs at 1 sec time interval by Fluo-4 NW based FLIPR assay; type: functional, cell-based
T1 sequence (Q5NUL3 whole entry): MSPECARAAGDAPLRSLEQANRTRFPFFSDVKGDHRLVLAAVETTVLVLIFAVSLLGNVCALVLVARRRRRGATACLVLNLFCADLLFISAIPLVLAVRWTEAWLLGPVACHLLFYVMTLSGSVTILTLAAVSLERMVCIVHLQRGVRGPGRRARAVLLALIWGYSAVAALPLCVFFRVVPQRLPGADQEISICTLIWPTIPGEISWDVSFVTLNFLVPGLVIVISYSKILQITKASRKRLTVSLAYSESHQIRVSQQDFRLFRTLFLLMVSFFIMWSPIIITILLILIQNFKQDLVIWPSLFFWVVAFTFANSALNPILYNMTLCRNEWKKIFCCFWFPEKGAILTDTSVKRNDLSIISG
Method in brief: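 Human GPR120 calcium-flux assay in HEK-293 cells; values are averages of n > 2 runs, SEM < ±25%.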

[2] = Stability of the compound in air assessed as oxidation; type: physicochemical
[3] = molecular target: T2, Cytochrome P450 1A2 (Homo sapiens, UniProt P05177); test: Inhibition of CYP1A2 (unknown origin); type: ADME
T2 sequence (P05177 whole entry): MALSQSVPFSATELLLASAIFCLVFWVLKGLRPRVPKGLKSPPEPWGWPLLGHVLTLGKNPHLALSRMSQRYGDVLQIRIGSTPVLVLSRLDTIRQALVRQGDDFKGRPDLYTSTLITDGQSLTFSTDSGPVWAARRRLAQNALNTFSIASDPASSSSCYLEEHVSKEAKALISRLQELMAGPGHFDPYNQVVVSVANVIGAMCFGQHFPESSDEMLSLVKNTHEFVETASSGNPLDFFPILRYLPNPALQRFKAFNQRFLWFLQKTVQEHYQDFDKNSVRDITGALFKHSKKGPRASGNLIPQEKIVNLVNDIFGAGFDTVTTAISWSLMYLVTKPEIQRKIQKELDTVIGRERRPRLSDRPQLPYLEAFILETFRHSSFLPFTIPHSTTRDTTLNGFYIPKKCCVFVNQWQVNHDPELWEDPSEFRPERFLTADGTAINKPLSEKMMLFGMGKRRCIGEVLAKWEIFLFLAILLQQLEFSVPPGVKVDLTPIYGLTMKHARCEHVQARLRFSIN

[4] = molecular target: Cytochrome P450 2D6 (Homo sapiens, UniProt P10635); test: Inhibition of CYP2D6 (unknown origin); type: ADME
Sequence of Cytochrome P450 2D6 (P10635 whole entry): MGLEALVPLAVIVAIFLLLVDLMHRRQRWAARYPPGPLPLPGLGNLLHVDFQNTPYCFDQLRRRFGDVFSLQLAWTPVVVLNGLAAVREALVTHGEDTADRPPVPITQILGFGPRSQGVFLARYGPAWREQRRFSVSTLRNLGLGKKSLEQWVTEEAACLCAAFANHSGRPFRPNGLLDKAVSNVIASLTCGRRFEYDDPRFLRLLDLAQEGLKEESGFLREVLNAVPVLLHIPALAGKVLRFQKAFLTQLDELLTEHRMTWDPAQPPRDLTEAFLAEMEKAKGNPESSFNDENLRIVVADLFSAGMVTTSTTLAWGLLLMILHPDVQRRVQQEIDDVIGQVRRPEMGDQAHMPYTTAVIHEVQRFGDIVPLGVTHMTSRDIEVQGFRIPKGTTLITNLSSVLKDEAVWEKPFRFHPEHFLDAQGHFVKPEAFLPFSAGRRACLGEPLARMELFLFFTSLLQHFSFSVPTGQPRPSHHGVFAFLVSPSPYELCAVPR

[5] = Half life in human liver microsomes; type: ADME, microsome
[6] = Protein binding in rat plasma; type: ADME, cell-free; details: read-out: PPB (converted)
[7] = Protein binding in mouse plasma; type: ADME, cell-free; details: read-out: PPB (converted)
[8] = molecular target: Cytochrome P450 2C19 (Homo sapiens, UniProt P33261); test: Inhibition of CYP2C19 (unknown origin); type: ADME
Sequence of Cytochrome P450 2C19 (P33261 whole entry): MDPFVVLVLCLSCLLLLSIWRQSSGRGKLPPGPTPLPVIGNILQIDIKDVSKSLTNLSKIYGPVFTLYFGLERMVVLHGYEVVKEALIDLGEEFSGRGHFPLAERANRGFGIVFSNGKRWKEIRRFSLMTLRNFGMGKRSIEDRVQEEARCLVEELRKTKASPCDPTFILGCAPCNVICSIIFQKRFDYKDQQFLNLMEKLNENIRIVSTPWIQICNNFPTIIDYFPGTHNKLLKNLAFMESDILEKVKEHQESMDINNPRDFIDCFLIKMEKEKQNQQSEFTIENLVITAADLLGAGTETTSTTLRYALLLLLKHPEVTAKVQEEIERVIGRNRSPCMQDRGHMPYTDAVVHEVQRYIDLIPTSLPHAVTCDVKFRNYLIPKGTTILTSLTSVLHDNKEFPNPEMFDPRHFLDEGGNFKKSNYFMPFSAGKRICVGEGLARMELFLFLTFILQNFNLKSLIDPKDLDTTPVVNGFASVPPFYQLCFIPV

[9] = molecular target: Cytochrome P450 3A4 (Homo sapiens, UniProt P08684); test: Inhibition of CYP3A4 (unknown origin); type: ADME
Sequence of Cytochrome P450 3A4 (P08684 whole entry): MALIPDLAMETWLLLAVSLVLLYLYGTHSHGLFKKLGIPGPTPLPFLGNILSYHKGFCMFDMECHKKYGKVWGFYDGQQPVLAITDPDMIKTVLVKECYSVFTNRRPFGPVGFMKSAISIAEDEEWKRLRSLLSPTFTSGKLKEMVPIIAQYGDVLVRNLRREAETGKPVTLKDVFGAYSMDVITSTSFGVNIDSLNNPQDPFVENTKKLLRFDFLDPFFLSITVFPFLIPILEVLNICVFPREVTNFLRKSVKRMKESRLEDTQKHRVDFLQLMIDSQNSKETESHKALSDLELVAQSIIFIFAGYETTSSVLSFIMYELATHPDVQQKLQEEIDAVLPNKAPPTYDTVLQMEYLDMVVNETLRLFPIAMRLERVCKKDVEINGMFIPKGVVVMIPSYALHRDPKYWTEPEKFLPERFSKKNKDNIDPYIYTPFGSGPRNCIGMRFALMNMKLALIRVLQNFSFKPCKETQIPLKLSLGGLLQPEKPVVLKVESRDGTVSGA

[10] = Half life in rat liver microsomes; type: ADME, microsome
[11] = Half life in mouse liver microsomes; type: ADME, microsome
[12] = molecular target: Cytochrome P450 2C9 (Homo sapiens, UniProt P11712); test: Inhibition of CYP2C9 (unknown origin); type: ADME
Sequence of Cytochrome P450 2C9 (P11712 whole entry): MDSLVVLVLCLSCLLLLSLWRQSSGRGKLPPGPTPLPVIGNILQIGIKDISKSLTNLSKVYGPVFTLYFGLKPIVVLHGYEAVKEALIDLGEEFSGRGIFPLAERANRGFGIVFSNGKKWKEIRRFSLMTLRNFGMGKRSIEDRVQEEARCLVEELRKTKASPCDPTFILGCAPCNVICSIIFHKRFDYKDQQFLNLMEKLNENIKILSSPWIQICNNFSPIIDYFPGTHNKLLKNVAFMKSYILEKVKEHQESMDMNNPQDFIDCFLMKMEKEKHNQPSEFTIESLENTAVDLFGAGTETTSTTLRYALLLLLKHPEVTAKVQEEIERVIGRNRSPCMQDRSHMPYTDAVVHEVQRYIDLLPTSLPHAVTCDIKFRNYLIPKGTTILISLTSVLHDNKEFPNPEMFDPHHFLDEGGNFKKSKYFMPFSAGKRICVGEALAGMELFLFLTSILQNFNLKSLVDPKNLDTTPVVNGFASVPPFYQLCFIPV

[13] = Protein binding in human plasma; type: ADME, cell-free; details: read-out: PPB (converted)
[14] = tested on: Mus musculus; test: Antiobesity activity in diet-induced obesity C57Bl6/J mouse model assessed as change in plasma glucose level at 3 mg/kg qd for 15 days measured on day 15 post 6 hrs fasting; type: functional
[15] = tested on: Mus musculus; test: Antiobesity activity in diet-induced obesity C57Bl6/J mouse model assessed as final insulin level in plasma at 3 mg/kg qd for 15 days measured on day 15 post 6 hrs fasting (reference value: 7304 +/- 2967 pg/ml); type: functional
[16] = tested on: Mus musculus; test: Antiobesity activity in diet-induced obesity C57Bl6/J mouse model assessed as basal glucose level in plasma at 3 mg/kg qd for 15 days measured on day 15 post 6 hrs fasting (reference value: 187 +/- 24 mg/dL); type: functional
[17] = tested on: Mus musculus; test: Antiobesity activity in diet-induced obesity C57Bl6/J mouse model assessed as final glucose level in plasma at 3 mg/kg qd for 15 days measured on day 15 post 6 hrs fasting (reference value: 184 +/- 30 mg/dL); type: functional
[18] = tested on: Mus musculus; test: Antiobesity activity in diet-induced obesity C57Bl6/J mouse model assessed as change in plasma insulin level at 3 mg/kg qd for 15 days measured on day 15 post 6 hrs fasting; type: functional
[19] = tested on: Mus musculus; test: Antiobesity activity in diet-induced obesity C57Bl6/J mouse model assessed as basal insulin level in plasma at 3 mg/kg qd for 15 days measured on day 15 post 6 hrs fasting (reference value: 16959 +/- 4943 pg/ml); type: functional

Compound: COC(=O)CCc1cc(F)c(OCc2c(C(F)(F)F)ccn2-c2ccc(Cl)cc2)c(F)c1
EC50 [1]: > 5000 nM

Compound: COc1ccc(-n2ccc(C(F)(F)F)c2COc2c(F)cc(CCC(=O)O)cc2F)cc1
EC50 [1]: 184 nM

Compound: O=C(O)CCc1cc(F)c(OCc2c(C(F)(F)F)ccn2-c2ccccc2)c(F)c1
EC50 [1]: 100 to 101 nM

Compound: Cc1c(CCC(=O)O)ccc(OCc2cccn2-c2ccc(Br)cc2)c1C
Stability [2]: Unstable

Compound: CN(CCOc1ccc(CC2SC(=O)NC2=O)cc1)c1ccccn1 (centres undefined) [ROSIGLITAZONE]
Activity [14]: -36.6 mg/dL
Activity [15]: 1348 pg/mL
Activity [16]: 188 mg/dL
Activity [17]: 148 mg/dL
Activity [18]: -5970 pg/mL
Activity [19]: 15956 pg/mL

More lines, now with the values ahead:

Stability [2]: Stable
Compound: O=C(O)CCc1ccc(OCc2c(C(F)(F)F)ccn2-c2ccc(Cl)cc2)c(F)c1F

INH [3]: > 10 µM
INH [4]: > 10 µM
half-life [5]: 7 min
fraction unbound [6]: 0.0015
fraction unbound [7]: 0.0041
INH [8]: > 10 µM
INH [9]: > 10 µM
half-life [10]: < 4 min
half-life [11]: 85 min
INH [12]: 4.2 µM
fraction unbound [13]: 0.0008
Compound: Cc1ccc(-n2ccc(C(F)(F)F)c2COc2c(F)cc(CCC(=O)O)cc2F)cc1

INH [3]: > 10 µM
INH [4]: > 10 µM
half-life [5]: 15 min
fraction unbound [6]: 0.0008
fraction unbound [7]: 0.0014
INH [8]: 9 µM
INH [9]: > 10 µM
half-life [10]: < 4 min
half-life [11]: 7 min
INH [12]: 7 µM
fraction unbound [13]: 0.0002
Compound: CCc1ccc(-n2ccc(C(F)(F)F)c2COc2ccc(CCC(=O)O)c(F)c2F)cc1

Stability [2]: Stable
Compound: Cc1c(CCC(=O)O)ccc(OCc2c(C(F)(F)F)ccn2-c2ccc(Cl)cc2)c1C
